Measured values taken from ChEMBL document CHEMBL1155292, “Synthesis, analgesic and anti-inflammatory activities evaluation of some bi-, tri- and tetracyclic condensed pyrimidines” (Eur J Med Chem, 2009).

Legend:
Rattus norvegicus [1] = test: Antiinflammatory activity in albino rat assessed as inhibition of carrageenan-induced paw edema at 0.029 mmol/kg, po after 2 hrs relative to control; format: functional
Procedure, shortened: (§1)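 Adult albino rats of either sex, 120–150 g, six per group. Compounds at 0.029 mmol/kg suspended in saline with a few drops of Tween 80 and given by oral stomach tube. After 1 h, 0.1 ml of freshly prepared 1% carrageenan in saline injected subplantar into the right hind paw. Paw thickness measured at 1–4 h; % edema inhibition versus control; mean ± SEM; ANOVA.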

Rattus norvegicus [2] = test: Antiinflammatory activity in albino rat assessed as inhibition of carrageenan-induced paw edema at 0.029 mmol/kg, po after 1 hr relative to control; format: functional; procedure, shortened: as §1
Rattus norvegicus [3] = test: Antiinflammatory activity in albino rat assessed as inhibition of carrageenan-induced paw edema at 0.029 mmol/kg, po after 4 hrs relative to control; format: functional; procedure, shortened: as §1
Rattus norvegicus [4] = test: Antiinflammatory activity in albino rat assessed as inhibition of carrageenan-induced paw edema at 0.029 mmol/kg, po after 4 hrs relative to indomethacin; format: functional
Procedure, shortened: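 Rat carrageenan paw edema: oral 0.029 mmol/kg in saline/Tween 80, 1 h before subplantar 0.1 ml 1% carrageenan into the right hind paw; six rats per group. Potency is % inhibition of the test compound divided by % inhibition of indomethacin at 4 h.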

Rattus norvegicus [5] = test: Antiinflammatory activity in albino rat assessed as inhibition of carrageenan-induced paw edema at 0.029 mmol/kg, po after 3 hrs relative to control; format: functional; procedure, shortened: as §1
Rattus norvegicus [6] = test: Gastrointestinal toxicity in albino rat assessed as ulcerogenic index at 0.029 mmol/kg, po after 5 hrs; format: organism-based; conditions: in vivo
Procedure, shortened: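 Adult albino rats of either sex (120–150 g), 6 per group, got the test compounds orally by stomach tube as a suspension in saline with a few drops of tween 80. They were the same rats used in the carrageenan paw-edema test. Stomachs were then opened along the great curvature and examined for lesions or bleeding. Ulceration was recorded as the number of rats with ulcers out of 6.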

Mus musculus [7] = test: Analgesic activity in albino mouse assessed as decrease in acetic acid-induced writhing at 14.37 mg/kg, po administered 1 hr prior to acetic acid challenge relative to control; format: functional
Procedure, shortened: (§2)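 Albino mice of either sex, 18–22 g, six per group. Test agents suspended in saline with a few drops of Tween 80 and given by oral stomach tube; controls handled identically without drug. After 1 h, 0.3 ml of 1% acetic acid ip. Writhing contractions counted for 30 min, starting 5 min after injection. % protection versus control mean; mean ± SEM; one-way ANOVA with post hoc test.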

Mus musculus [8] = test: Analgesic activity in albino mouse assessed as decrease in acetic acid-induced writhing at 0.8 mg/kg, po administered 1 hr prior to acetic acid challenge; format: functional; procedure, shortened: as §2
Mus musculus [9] = test: Analgesic activity in albino mouse assessed as decrease in acetic acid-induced writhing at 8 mg/kg, po administered 1 hr prior to acetic acid challenge; format: functional; procedure, shortened: as §2
Mus musculus [10] = test: Analgesic activity in albino mouse assessed as decrease in acetic acid-induced writhing at 4 mg/kg, po administered 1 hr prior to acetic acid challenge; format: functional; procedure, shortened: as §2
Mus musculus [11] = test: Analgesic activity in albino mouse assessed as decrease in acetic acid-induced writhing at 1 mg/kg, po administered 1 hr prior to acetic acid challenge; format: functional; procedure, shortened: as §2
Mus musculus [12] = test: Analgesic activity in albino mouse assessed as decrease in acetic acid-induced writhing at 2 mg/kg, po administered 1 hr prior to acetic acid challenge; format: functional; procedure, shortened: as §2
Mus musculus [13] = test: Analgesic activity in albino mouse assessed as decrease in acetic acid-induced writhing at 10.86 mg/kg, po administered 1 hr prior to acetic acid challenge relative to control; format: functional; procedure, shortened: as §2
Mus musculus [14] = test: Analgesic activity in albino mouse assessed as decrease in acetic acid-induced writhing at 0.4 mg/kg, po administered 1 hr prior to acetic acid challenge; format: functional; procedure, shortened: as §2
Mus musculus [15] = test: Analgesic activity in po dosed albino mouse assessed as decrease in acetic acid-induced writhing administered 1 hr prior to acetic acid challenge; format: functional, organism-based; procedure, shortened: as §2
Mus musculus [16] = test: Analgesic activity in albino mouse assessed as decrease in acetic acid-induced writhing at 10.39 mg/kg, po administered 1 hr prior to acetic acid challenge relative to control; format: functional; procedure, shortened: as §2
Mus musculus [17] = test: Analgesic activity in albino mouse assessed as decrease in acetic acid-induced writhing at 12.4 mg/kg, po administered 1 hr prior to acetic acid challenge relative to control; format: functional; procedure, shortened: as §2
Mus musculus [18] = test: Analgesic activity in albino mouse assessed as decrease in acetic acid-induced writhing at 13 mg/kg, po administered 1 hr prior to acetic acid challenge relative to control; format: functional; procedure, shortened: as §2
Mus musculus [19] = test: Analgesic activity in albino mouse assessed as decrease in acetic acid-induced writhing at 15.26 mg/kg, po administered 1 hr prior to acetic acid challenge relative to control; format: functional; procedure, shortened: as §2
Rattus norvegicus [20] = test: Antiinflammatory activity in albino rat assessed as inhibition of carrageenan-induced paw edema at 25 mg/kg, po; format: functional
Procedure, shortened: (§3)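 Rat carrageenan paw edema with oral dosing at 10, 15, 20 and 25 mg/kg, suspended in saline with Tween 80, 1 h before subplantar 0.1 ml 1% carrageenan into the right hind paw. % edema inhibition versus control at each dose; IC50 (mg/kg) derived from these four doses.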

Rattus norvegicus [21] = test: Antiinflammatory activity in albino rat assessed as inhibition of carrageenan-induced paw edema at 20 mg/kg, po; format: functional; procedure, shortened: as §3
Mus musculus [22] = test: Analgesic activity in albino mouse assessed as decrease in acetic acid-induced writhing at 11.66 mg/kg, po administered 1 hr prior to acetic acid challenge relative to control; format: functional; procedure, shortened: as §2
Rattus norvegicus [23] = test: Antiinflammatory activity in albino rat assessed as inhibition of carrageenan-induced paw edema at 15 mg/kg, po; format: functional; procedure, shortened: as §3
Rattus norvegicus [24] = test: Antiinflammatory activity in albino rat assessed as inhibition of carrageenan-induced paw edema at 10 mg/kg, po; format: functional; procedure, shortened: as §3
Rattus norvegicus [25] = test: Antiinflammatory activity in po dosed albino rat assessed as inhibition of carrageenan-induced paw edema; format: functional, organism-based
Procedure, shortened: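 Adult albino rats of either sex, 120–150 g, groups of 6. Compound suspended in saline with a few drops of tween 80, given by oral stomach tube 1 h before subplantar injection of freshly prepared 1% carrageenan (0.1 ml) in saline into right hind paw. Paw thickness read at 1–4 h; % edema inhibition versus carrageenan control; mean ± SEM, one-way ANOVA with post hoc test.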

Mus musculus [26] = test: Analgesic activity in albino mouse assessed as decrease in acetic acid-induced writhing at 12.65 mg/kg, po administered 1 hr prior to acetic acid challenge relative to control; format: functional; procedure, shortened: as §2

Row | SMILES | inhibition in vivo at 29 µmol/kg (Rattus norvegicus [1]) | inhibition in vivo at 29 µmol/kg (Rattus norvegicus [2]) | inhibition in vivo at 29 µmol/kg (Rattus norvegicus [3]) | relative potency at 29 µmol/kg (Rattus norvegicus [4]) | inhibition in vivo at 29 µmol/kg (Rattus norvegicus [5]) | also measured
1 | CCOC(=O)c1cnn(-c2nc(-c3ccccc3)nc3c2C2CCCN2C(=O)N3c2ccccc2)c1N (configuration not stated) | 18.2% | 6.74% | 11.2% | 0.4 | 23.7% | UI (Rattus norvegicus [6]): Non-toxic; inhibition in vivo at 14.37 mg/kg (Mus musculus [7]): 74.8%
2 | CCN1C(=S)N2CCCC2C2=C1NC(c1ccc(OC)c(O)c1)NC2=O (configuration not stated) | 9.12% | 22.4% | 3.09% | 0.11 | 2.89% | inhibition in vivo at 0.8 mg/kg (Mus musculus [8]): 76%; inhibition in vivo at 8 mg/kg (Mus musculus [9]): 97%; inhibition in vivo at 4 mg/kg (Mus musculus [10]): 95.3%; inhibition in vivo at 1 mg/kg (Mus musculus [11]): 86.9%; inhibition in vivo at 2 mg/kg (Mus musculus [12]): 92%; inhibition in vivo at 10.86 mg/kg (Mus musculus [13]): 98.7%; inhibition in vivo at 0.4 mg/kg (Mus musculus [14]): 53.6%; IC50 (Mus musculus [15]): 0.359 mg/kg
3 | CCN1C(=S)N2CCCC2C2=C1NC(c1ccc(OC)cc1)NC2=O (configuration not stated) | 9.12% | 10.1% | 14.9% | 0.54 | 10.8% | inhibition in vivo at 10.39 mg/kg (Mus musculus [16]): 85%
4 | O=C1N(c2ccccc2)c2nc(-c3ccccc3)nc(N3CCOCC3)c2C2CCCN12 (configuration not stated) | 19% | 11.2% | 11.2% | 0.4 | 18.7% | inhibition in vivo at 12.4 mg/kg (Mus musculus [17]): 67%; UI (Rattus norvegicus [6]): Non-toxic
5 | N#Cc1cnn(-c2nc(-c3ccccc3)nc3c2C2CCCN2C(=O)N3c2ccccc2)c1N (configuration not stated) | 9.92% | 12.3% | 6.82% | 0.24 | 9.37% | inhibition in vivo at 13 mg/kg (Mus musculus [18]): 76.8%
6 | Cc1ccc(S(=O)(=O)NNc2nc(-c3ccccc3)nc3c2C2CCCN2C(=O)N3c2ccccc2)cc1 (configuration not stated) | 16.6% | 22.4% | 21.7% | 0.79 | 23.1% | inhibition in vivo at 15.26 mg/kg (Mus musculus [19]): 76.6%
7 | CCCNc1nc(-c2ccccc2)nc2c1C1CCCN1C(=O)N2c1ccccc1 (configuration not stated) | 25.6% | 13.5% | 36.6% | 1.34 | 30.9% | inhibition in vivo at 25 mg/kg (Rattus norvegicus [20]): 69%; inhibition in vivo at 20 mg/kg (Rattus norvegicus [21]): 63.3%; inhibition in vivo at 11.66 mg/kg (Mus musculus [22]): 69.6%; inhibition in vivo at 15 mg/kg (Rattus norvegicus [23]): 41.6%; inhibition in vivo at 10 mg/kg (Rattus norvegicus [24]): 27.6%; IC50 (Rattus norvegicus [25]): 16.5 mg/kg
8 | Cc1cc(C)n(-c2nc(-c3ccccc3)nc3c2C2CCCN2C(=O)N3c2ccccc2)n1 (configuration not stated) | 20.7% | 17.9% | 17.4% | 0.63 | 20.9% | inhibition in vivo at 12.65 mg/kg (Mus musculus [26]): 76.6%
